Test results as given in article PMC4765323 (Current topics in medicinal chemistry, 2009).
Positions count from the first letter of the chain named.

T1: M1 mAChR (M1/CHO cells) (Rattus norvegicus, UniProt P08482)
T1 sequence (P08482 1-460): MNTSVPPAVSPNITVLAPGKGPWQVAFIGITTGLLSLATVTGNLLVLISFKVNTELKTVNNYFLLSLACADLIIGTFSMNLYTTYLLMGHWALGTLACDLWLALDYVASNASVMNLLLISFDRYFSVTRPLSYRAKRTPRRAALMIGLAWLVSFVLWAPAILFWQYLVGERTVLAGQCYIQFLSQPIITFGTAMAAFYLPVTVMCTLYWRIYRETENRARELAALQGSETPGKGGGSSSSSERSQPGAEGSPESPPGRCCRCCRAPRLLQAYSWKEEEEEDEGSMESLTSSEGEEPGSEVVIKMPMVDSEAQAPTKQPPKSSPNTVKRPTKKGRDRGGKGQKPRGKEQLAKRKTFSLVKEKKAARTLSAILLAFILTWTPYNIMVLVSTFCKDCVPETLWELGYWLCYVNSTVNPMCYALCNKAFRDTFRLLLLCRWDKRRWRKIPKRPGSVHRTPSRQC

T2: Y381A mutant M1 mAChR (Homo sapiens, UniProt P11229, Y381A)
T2 sequence (P11229 1-460 Y381A): T1 sequence (P08482 1-460) with V5A, S254T, S309P, K320R, G337A, Y381A, V413I

T3: M1 mAChR (Homo sapiens, UniProt P11229)
T3 sequence (P11229 1-460): T1 sequence (P08482 1-460) with V5A, S254T, S309P, K320R, G337A, V413I

B1: MT7 (protein, UniProt Q8QGR0 22-86, looked up)
Muscarinic toxin 7: LTCVKSNSIWFPTSEDCPDGQNLCFKRWQYISPRMYDFTRGCAATCPKAEYRDVINCCGTDKCNK

Legend:
[1] = molecular target: T1, M1 mAChR (M1/CHO cells); test: functional cell-based calcium-mobilization assay, M1/CHO cell line; settings: read-out: M1 IC50
Procedure, shortened: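 Real-time calcium mobilisation in CHO cells expressing M1, with a Z' averaging 0.7. Primary hits from a single-pass library screen were retested in duplicate and counter-screened on mGluR4/CHO cells. IC50 values came from 10-point concentration-response curves run in triplicate, tested in parallel on M4/CHO cells.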

[2] = tested on: pilocarpine-induced seizures; test: pilocarpine-induced seizures in vivo; parameters: species or system mice; settings: pilocarpine 280 mg/kg
[3] = plasma:brain study; type: in vivo, Sprauge Dawley rat; settings: male rats, 10 mg/kg i.p.
[4] = molecular target: T2, Y381A mutant M1 mAChR; test: mutagenesis experiment, Y381A mutant M1; type: cell-based; settings: wherein ACh loses affinity
[5] = tested on: NMDAR currents in hippocampal CA1 pyramidal cells; type: cell-based
[6] = tested on: M2-M5 mAChR; test: functional mAChR selectivity, M2-M5 reported together; type: cell-based, rat
[7] = molecular target: T3, M1 mAChR; test: phosphoinositide; type: cell-based; settings: PI hydrolysis, ACh concentration-response curve
Procedure, shortened: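 Phosphoinositide hydrolysis was driven by an ACh concentration-response curve, run with and without several test compound concentrations. Rightward shifts of the ACh curve were fitted by Schild analysis to give a Kd and a slope.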

[8] = tested on: M1 receptor versus M2-M5; settings: reported for known antagonists, no reference given; cited from earlier work

| Molecule | IC50 [1] | seizure count ([2]; compound 10 mg/kg i.p.) | animals that died ([2]; compound 10 mg/kg i.p. after 40 minutes, 2/8 at 24 hours) | BrainAUC/PlasmaAUC [3] | antagonism of M1 mAChR responses in Y381A mutant [4] | block of CCh-potentiated NMDA-evoked current ([5]; 10 μM CCh, 5 μM compound) | effect of compound alone on NMDA-evoked current ([5]; compound alone, no CCh) | functional selectivity for M1 versus M2-M5 ([6]; functional) | IC50 ([6]; read-out: M2-M5 IC50, functional, one bound for all of M2-M5) | inhibition of M2-M5 ([6]; up to 150 μM in some experiments, concentrations solubility limited) | Schild slope [7] | M1 selectivity versus M2-M5 [8] |
| --- | --- | --- | --- | --- | --- | --- | --- | --- | --- | --- | --- | --- |
| O=C(CCNS(=O)(=O)c1cccc2nsnc12)N1CCN(c2ccncc2)CC1 [VU0255035] | 130 nM | statistically significant effect reducing seizure count | 25% | 0.48 | right shifted | completely blocked | no effect | > 75 fold | > 10000 nM | little inhibition | 0.90 ± 0.08 | – |
| B1 | – | – | – | – | – | – | – | – | – | – | – | > 1,000 fold |
